The source of these data is ChEMBL document CHEMBL1165904, “Design, synthesis and 3D-QSAR of beta-carboline derivatives as potent antitumor agents” (Eur J Med Chem, 2010).

Common to all, as to format: functional, cell-based
The test system of one experiment is HeLa. As to the kind of experiment: Cytotoxicity against human HeLa cells by MTT assay. In short, it runs like this:
(§1)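 Tumour cells cultured in RPMI-1640 with 10% (v/v) fetal calf serum plus penicillin and streptomycin, at 37 °C, humidified 5% CO2. Compounds from DMSO stocks; final DMSO in medium 2% (v/v) or lower. Assay in 96-well microtitre cultures with MTT staining. IC50 taken as concentration causing 50% growth inhibition relative to untreated cells.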
In general terms: Tetrazolium dyes change colour on reduction, which living cells bring about.

Another experiment has as its system Bel-7402. As to the kind of experiment: Cytotoxicity against human Bel7402 cells by MTT assay. Put shortly:
as §1

The next experiment concerns HepG2. As to the kind of experiment: Cytotoxicity against human HepG2 cells by MTT assay. Put shortly: as §1
In the next experiment the test system is BGC-823. Briefly: Cytotoxicity against human BGC823 cells by MTT assay. In short, it runs like this: as §1
The test system of a further experiment is MCF7. As to the kind of experiment: Cytotoxicity against human MCF7 cells by MTT assay. In short, it runs like this:
as §1

Turning to `CCCCOc1ccc2c3ccnc(C)c3n(CC(C)C)c2c1`, the IC50 with HeLa is 20.8 µM; in the experiment on Bel-7402, 42.5 µM; in the experiment on HepG2 (read-out: IC50), 12.1 µM; in the experiment on HepG2 (read-out: pIC50 (converted)), 12 µM; in the experiment with BGC-823, 12.1 µM; with MCF7 it was 7.2 µM.

As to `Cc1nccc2c3ccc(OCc4ccccc4)cc3n(CC(C)C)c12`, the IC50 is 50.5 µM in the experiment on HeLa; 26.8 µM in the experiment on Bel-7402; 22.2 µM in the experiment with HepG2 (read-out: IC50); 22.4 µM in the experiment on HepG2 (read-out: pIC50 (converted)); 36 µM with BGC-823; 54.1 µM in the experiment on MCF7.

Regarding `Cc1nccc2c3ccc(OC(C)C)cc3n(CCCc3ccccc3)c12`, the IC50 in the experiment on HeLa was 48.6 µM; with Bel-7402, 36.2 µM; in the experiment on HepG2 (read-out: IC50), 14.6 µM; with HepG2 (read-out: pIC50 (converted)), 14.5 µM; with BGC-823, 16.3 µM; in the experiment with MCF7, 45.3 µM.

Take `CCOc1ccc2c3ccnc(C)c3n(CC)c2c1`: the IC50 was 30.7 µM with HeLa; 27.4 µM with Bel-7402; 68.9 µM with HepG2 (read-out: IC50); 69.2 µM in the experiment on HepG2 (read-out: pIC50 (converted)); 57.1 µM with BGC-823; 14.4 µM in the experiment on MCF7.

As to `CCn1c2cc(OCc3c(F)c(F)c(F)c(F)c3F)ccc2c2ccnc(C)c21`, the IC50 with HeLa was 258 µM; in the experiment with Bel-7402, 241 µM; in the experiment on HepG2 (read-out: IC50), 236 µM; with HepG2 (read-out: pIC50 (converted)), 234 µM; in the experiment on BGC-823 it was 238 µM; in the experiment on MCF7, 103 µM.

For `CCCCn1c2cc(OCC)ccc2c2ccnc(C)c21`, the IC50 with HeLa is 32.1 µM; with Bel-7402, 36.1 µM; in the experiment with HepG2 (read-out: IC50), 43.3 µM; in the experiment on HepG2 (read-out: pIC50 (converted)) it was 43.7 µM; with BGC-823, 37.2 µM; with MCF7 it was 12 µM.

Consider `CCCCn1c2cc(OC(C)C)ccc2c2ccnc(C)c21`, for which the IC50 in the experiment with HeLa was 21.2 µM; with Bel-7402 it was 26.8 µM; with HepG2 (read-out: IC50), 30.2 µM; in the experiment on HepG2 (read-out: pIC50 (converted)), 30.2 µM; in the experiment with BGC-823 it was 19.1 µM; in the experiment on MCF7, 19.5 µM.

As for `CCCCCCCCCCOc1ccc2c3ccnc(C)c3n(CCCC)c2c1`, the IC50 was 106 µM with HeLa; 18.8 µM in the experiment with Bel-7402; 127 µM with HepG2 (read-out: IC50); 126 µM with HepG2 (read-out: pIC50 (converted)); 28.4 µM in the experiment with BGC-823; 62.7 µM with MCF7.

On to `CCn1c2cc(OCc3c(F)c(F)c(F)c(F)c3F)ccc2c2cc[n+](Cc3ccccc3)c(C)c21`, for which the IC50 with HeLa is 0.93 µM; in the experiment with Bel-7402, 4 µM; with HepG2 (read-out: IC50) it was 1.6 µM; in the experiment on HepG2 (read-out: pIC50 (converted)) it was 1.58 µM; in the experiment on BGC-823 it was 4.6 µM; in the experiment with MCF7, 5.7 µM.

For the compound `CCCCOc1ccc2c3cc[n+](Cc4ccccc4)c(C)c3n(CC(C)C)c2c1`, the IC50 was 2.6 µM in the experiment with HeLa; 5.3 µM in the experiment on Bel-7402; 1.8 µM in the experiment on HepG2 (read-out: IC50); 1.82 µM with HepG2 (read-out: pIC50 (converted)); 6.8 µM in the experiment with BGC-823; 5.3 µM with MCF7.

Take `Cc1c2c(cc[n+]1Cc1ccccc1)c1ccc(OCc3ccccc3)cc1n2CC(C)C`: the IC50 with HeLa was 12.4 µM; with Bel-7402, 5 µM; with HepG2 (read-out: IC50), 1.9 µM; with HepG2 (read-out: pIC50 (converted)), 1.91 µM; with BGC-823, 5.2 µM; with MCF7, 3.9 µM.

With `Cc1nccc2c3ccc(OCc4ccccc4)cc3n(CCCc3ccccc3)c12`, the IC50 with HeLa was 72.6 µM; with Bel-7402 it was 29.4 µM; in the experiment on HepG2 (read-out: IC50) it was 15.7 µM; with HepG2 (read-out: pIC50 (converted)), 15.8 µM; with BGC-823, 19.5 µM; with MCF7, 63.3 µM.

On to `Cc1nccc2c3ccc(OCc4c(F)c(F)c(F)c(F)c4F)cc3n(CCCc3ccccc3)c12`, for which the IC50 in the experiment with HeLa is 73.5 µM; in the experiment with Bel-7402, 18.6 µM; with HepG2 (read-out: IC50), 147 µM; with HepG2 (read-out: pIC50 (converted)), 148 µM; in the experiment with BGC-823 it was 7.88 µM; in the experiment with MCF7 it was 38.7 µM.

Turning to `Cc1nccc2c3ccc(O)cc3n(CCCc3ccccc3)c12`, the IC50 is 45.3 µM in the experiment on HeLa; 35.1 µM in the experiment on Bel-7402; 28.3 µM with HepG2 (read-out: IC50); 28.2 µM in the experiment on HepG2 (read-out: pIC50 (converted)); 29.9 µM with BGC-823; 34.5 µM in the experiment on MCF7.

As for `CCCCn1c2cc(O)ccc2c2ccnc(C)c21`, the IC50 in the experiment with HeLa is 89.8 µM; in the experiment on Bel-7402 it was 69.5 µM; in the experiment on HepG2 (read-out: IC50) it was 81.5 µM; in the experiment with HepG2 (read-out: pIC50 (converted)), 81.3 µM; with BGC-823, 90.2 µM; with MCF7, 46.9 µM.

On to `CCCCOc1ccc2c3ccnc(C)c3n(CCCC)c2c1`, for which the IC50 is 17.4 µM with HeLa; 69.9 µM in the experiment with Bel-7402; 15.5 µM in the experiment with HepG2 (read-out: IC50); 15.5 µM in the experiment with HepG2 (read-out: pIC50 (converted)); 15.8 µM in the experiment on BGC-823; 17.3 µM in the experiment on MCF7.

On to `CCCCCCCCOc1ccc2c3cc[n+](Cc4ccccc4)c(C)c3n(CCCc3ccccc3)c2c1`, for which the IC50 with HeLa is 2.2 µM; in the experiment on Bel-7402 it was 2 µM; in the experiment with HepG2 (read-out: IC50) it was 3.9 µM; in the experiment on HepG2 (read-out: pIC50 (converted)), 3.89 µM; in the experiment on BGC-823, 3.9 µM; in the experiment with MCF7 it was 5.3 µM.

As for `CCOc1ccc2c3cc[n+](Cc4ccccc4)c(C)c3n(CC)c2c1`, the IC50 in the experiment with HeLa was 2.2 µM; with Bel-7402, 12.6 µM; with HepG2 (read-out: IC50), 14.3 µM; with HepG2 (read-out: pIC50 (converted)) it was 14.5 µM; in the experiment on BGC-823 it was 9.2 µM; with MCF7 it was 8.1 µM.

Take `CCCCCCCCOc1ccc2c3ccnc(C)c3n(CCCc3ccccc3)c2c1`: the IC50 was 69.6 µM with HeLa; 21.8 µM in the experiment on Bel-7402; 105 µM in the experiment with HepG2 (read-out: IC50); 105 µM in the experiment with HepG2 (read-out: pIC50 (converted)); 17.4 µM in the experiment on BGC-823; 45.9 µM in the experiment with MCF7.

With `Cc1nccc2c3ccc(O)cc3n(CC(C)C)c12`, the IC50 with HeLa was 68.3 µM; in the experiment with Bel-7402 it was 114 µM; in the experiment on HepG2 (read-out: IC50), 116 µM; with HepG2 (read-out: pIC50 (converted)), 115 µM; with BGC-823, 140 µM; in the experiment on MCF7, 96.9 µM.
